Laboratory results reported in ChEMBL document CHEMBL1926565, “Synthesis, antiproliferative activities and telomerase inhibition evaluation of novel asymmetrical 1,2-disubstituted amidoanthraquinone derivatives” (Eur J Med Chem, 2012).

Tests used:
Assay type in all cases: functional
CCRF-CEM = test: Anticancer activity against human CCRF-CEM cells
In short: (§1)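 NCI 60-human-tumour-cell-line panel. Selected analogues were first run at one dose, then some were carried into multi-dose testing. GI50 (50% growth inhibition), TGI (total growth inhibition) and LC50 (50% cell kill) were read as values interpolated where the dose–response curves cross these levels.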

HL-60(TB) = test: Anticancer activity against human HL-60(TB) cells
In short: (§2)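 Tested by the NCI in its 60-human-tumour-cell-line panel. Dose-response curves were run, and GI₅₀ (50% growth inhibition), TGI (total growth inhibition) and LC₅₀ (50% cell killing) were read as interpolated concentrations where the curves cross those levels.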

MOLT-4 = test: Anticancer activity against human MOLT4 cells; in short: as §1
HOP-62 = test: Anticancer activity against human HOP62 cells; in short: as §1
NCI-H322M = test: Anticancer activity against human NCI-H322M cells; in short: as §1
NCI-H460 = test: Anticancer activity against human NCI-H460 cells; in short: as §1
NCI-H522 = test: Anticancer activity against human NCI-H522 cells; in short: as §1
A549 = test: Anticancer activity against human A549 cells; conditions: for CC50: read-out: LC50 (the source's name); in short: as §1
HCC 2998 = test: Anticancer activity against human HCC2998 cells; conditions: for CC50: read-out: LC50 (the source's name); in short: as §1
SF-268 = test: Anticancer activity against human SF268 cells; conditions: for CC50: read-out: LC50 (the source's name); in short: as §1
SF-295 = test: Anticancer activity against human SF295 cells; conditions: for CC50: read-out: LC50 (the source's name); in short: as §1
SF-539 = test: Anticancer activity against human SF539 cells; conditions: read-out: LC50 (the source's name); in short: as §1
LOX IMVI = test: Anticancer activity against human LOXIMVI cells; conditions: for CC50: read-out: LC50 (the source's name); in short: as §1
Malme-3M = test: Anticancer activity against human MALME-3M cells; conditions: for CC50: read-out: LC50 (the source's name); in short: as §2
SK-MEL-5 = test: Anticancer activity against human SK-MEL-5 cells; conditions: for CC50: read-out: LC50 (the source's name); in short: as §1
UACC-62 = test: Anticancer activity against human UACC62 cells; conditions: for CC50: read-out: LC50 (the source's name)
IGROV-1 = test: Anticancer activity against human IGROV1 cells; conditions: for CC50: read-out: LC50 (the source's name); in short: as §1
OVCAR-4 = test: Anticancer activity against human OVCAR4 cells; conditions: for CC50: read-out: LC50 (the source's name); in short: as §1
OVCAR-8 = test: Anticancer activity against human OVCAR8 cells; conditions: for CC50: read-out: LC50 (the source's name); in short: as §1
SK-OV-3 = test: Anticancer activity against human SKOV3 cells; conditions: for CC50: read-out: LC50 (the source's name); in short: as §1
A498 = test: Anticancer activity against human A498 cells; conditions: for CC50: read-out: LC50 (the source's name); in short: as §1
ACHN = test: Anticancer activity against human ACHN cells; conditions: for CC50: read-out: LC50 (the source's name); in short: as §1
TK-10 = test: Anticancer activity against human TK10 cells; conditions: for CC50: read-out: LC50 (the source's name)
CAKI-1 = test: Anticancer activity against human Caki1 cells; conditions: for CC50: read-out: LC50 (the source's name); in short: as §1
RXF 393 = test: Anticancer activity against human RXF393 cells; conditions: for CC50: read-out: LC50 (the source's name); in short: as §1
MCF7 = test: Anticancer activity against human MCF7 cells; conditions: for CC50: read-out: LC50 (the source's name); in short: as §1
MDA-MB-231 = test: Anticancer activity against human MDA-MB-231 cells; conditions: for CC50: read-out: LC50 (the source's name); in short: as §1
[1] = Anticancer activity against human Hs 578T cells; conditions: for CC50: read-out: LC50 (the source's name); in short: as §1
T47D = test: Anticancer activity against human T47D cells; conditions: for CC50: read-out: LC50 (the source's name)
MDA-MB-468 = test: Anticancer activity against human MDA-MB-468 cells; conditions: for CC50: read-out: LC50 (the source's name); in short: as §1
RPMI-8226 = test: Cytotoxicity against human RPMI8226 cells assessed as cellular growth at 10 uM
In short: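 Single-dose screen run by the NCI across its 60-human-tumour-cell-line panel; growth recorded for each cell line.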

[2] = read-out: LC50 (the source's name)

`Cc1ccc(C(=O)Nc2c(NC(=O)CCl)ccc3c2C(=O)c2ccccc2C3=O)cc1` gave a GI50 (CCRF-CEM) of 2.54 µM, a TGI (CCRF-CEM) greater than 50 µM and a CC50 (CCRF-CEM; [2]) greater than 50 µM. For the same compound, the GI50 (HL-60(TB)) was 6.14 µM, the TGI (HL-60(TB)) was 24.6 µM and the CC50 (HL-60(TB); [2]) was greater than 50 µM. For the same compound, the GI50 (MOLT-4) was 2.29 µM, the TGI (MOLT-4) was 2.95 µM and the CC50 (MOLT-4; [2]) was greater than 50 µM. It also gave a GI50 (HOP-62) of 2.97 µM, an LC50 (50% cell kill) (HOP-62) of 24.4 µM and a TGI (HOP-62) of 9.49 µM. The GI50 (NCI-H322M) was 3.76 µM, the LC50 (50% cell kill) (NCI-H322M) was 45.4 µM and the TGI (NCI-H322M) was 13.7 µM. The GI50 (NCI-H460) was 5.81 µM, the LC50 (50% cell kill) (NCI-H460) was 34.1 µM and the TGI (NCI-H460) was 14.1 µM. It also gave a GI50 (NCI-H522) of 0.88 µM, a TGI (NCI-H522) of 2.03 µM and a GI50 (A549) of 12.3 µM. For the same compound, the TGI (A549) was 29.2 µM, the CC50 (A549) was greater than 50 µM and the CC50 (HCC 2998) was 29.4 µM. For the same compound, the CC50 (SF-268) was greater than 50 µM, the CC50 (SF-295) was 42.2 µM and the CC50 (SF-539) was 25.1 µM. The GI50 (LOX IMVI) was 0.78 µM, the TGI (LOX IMVI) was 1.84 µM and the CC50 (LOX IMVI) was 4.29 µM. It also gave a GI50 (Malme-3M) of 5.89 µM, a TGI (Malme-3M) of 15.6 µM and a CC50 (Malme-3M) of 41.1 µM. It also gave a GI50 (SK-MEL-5) of 0.83 µM, a TGI (SK-MEL-5) of 1.53 µM and a CC50 (SK-MEL-5) of 2.83 µM. For the same compound, the GI50 (UACC-62) was 9.92 µM, the TGI (UACC-62) was 17.9 µM and the CC50 (UACC-62) was 32.2 µM. The GI50 (IGROV-1) was 5.6 µM, the TGI (IGROV-1) was 17 µM and the CC50 (IGROV-1) was greater than 50 µM. It also gave a GI50 (OVCAR-4) of 5.52 µM, a TGI (OVCAR-4) of 12 µM and a CC50 (OVCAR-4) of 25.9 µM. For the same compound, the GI50 (OVCAR-8) was 3.32 µM, the TGI (OVCAR-8) was 28.5 µM and the CC50 (OVCAR-8) was greater than 50 µM. The GI50 (SK-OV-3) was 13.2 µM, the TGI (SK-OV-3) was 35.9 µM and the CC50 (SK-OV-3) was greater than 50 µM. It also gave a GI50 (A498) of 9.87 µM, a TGI (A498) of 22.5 µM and a CC50 (A498) greater than 50 µM. For the same compound, the GI50 (ACHN) was 7.18 µM, the TGI (ACHN) was 14.3 µM and the CC50 (ACHN) was 28.6 µM. It also gave a GI50 (TK-10) of 2.34 µM, a TGI (TK-10) of 4.94 µM and a CC50 (TK-10) of 29.2 µM. For the same compound, the GI50 (CAKI-1) was 6.87 µM, the TGI (CAKI-1) was 15.2 µM and the CC50 (CAKI-1) was 33.7 µM. For the same compound, the GI50 (RXF 393) was 7.84 µM, the TGI (RXF 393) was 16.5 µM and the CC50 (RXF 393) was 34.6 µM. The GI50 (MCF7) was 1.12 µM, the TGI (MCF7) was 4.95 µM and the CC50 (MCF7) was greater than 50 µM. It also gave a GI50 (MDA-MB-231) of 6.51 µM, a TGI (MDA-MB-231) greater than 50 µM and a CC50 (MDA-MB-231) greater than 50 µM. The GI50 [1] was 1.64 µM, the TGI [1] was 9.12 µM and the CC50 [1] was greater than 50 µM. For the same compound, the GI50 (T47D) was 1.19 µM, the TGI (T47D) was 4.04 µM and the CC50 (T47D) was 46.3 µM. The GI50 (MDA-MB-468) was 0.83 µM, the TGI (MDA-MB-468) was 1.82 µM and the CC50 (MDA-MB-468) was 3.98 µM.

With `Cc1ccc(C(=O)Nc2c(NC(=O)CN3CCN(C)CC3)ccc3c2C(=O)c2ccccc2C3=O)cc1` the GI50 (HOP-62) was greater than 100 µM, the LC50 (50% cell kill) (HOP-62) was greater than 100 µM and the TGI (HOP-62) was greater than 100 µM. The GI50 (NCI-H322M) was greater than 100 µM, the LC50 (50% cell kill) (NCI-H322M) was greater than 100 µM and the TGI (NCI-H322M) was greater than 100 µM. It also gave a GI50 (NCI-H460) of 3.36 µM, an LC50 (50% cell kill) (NCI-H460) greater than 100 µM and a TGI (NCI-H460) greater than 100 µM. For the same compound, the TGI (NCI-H522) was greater than 100 µM, the CC50 (NCI-H522; [2]) was greater than 100 µM and the TGI (A549) was greater than 100 µM. The CC50 (A549) was greater than 100 µM, the GI50 (HCC 2998) was 3 µM and the TGI (HCC 2998) was greater than 100 µM. The CC50 (HCC 2998) was greater than 100 µM, the TGI (SF-268) was greater than 100 µM and the CC50 (SF-268) was greater than 100 µM. It also gave a GI50 (SF-295) greater than 100 µM, a TGI (SF-295) greater than 100 µM and a CC50 (SF-295) greater than 100 µM. It also gave a TGI (LOX IMVI) greater than 100 µM, a CC50 (LOX IMVI) greater than 100 µM and a CC50 (Malme-3M) greater than 100 µM. It also gave a GI50 (SK-MEL-5) of 1.94 µM, a CC50 (SK-MEL-5) greater than 100 µM and a GI50 (UACC-62) of 2.52 µM. The CC50 (UACC-62) was greater than 100 µM, the GI50 (IGROV-1) was greater than 100 µM and the TGI (IGROV-1) was greater than 100 µM. It also gave a CC50 (IGROV-1) greater than 100 µM, a TGI (OVCAR-4) greater than 100 µM and a CC50 (OVCAR-4) greater than 100 µM. For the same compound, the GI50 (OVCAR-8) was greater than 100 µM, the TGI (OVCAR-8) was greater than 100 µM and the CC50 (OVCAR-8) was greater than 100 µM. It also gave a GI50 (SK-OV-3) greater than 100 µM, a TGI (SK-OV-3) greater than 100 µM and a CC50 (SK-OV-3) greater than 100 µM. The GI50 (A498) was greater than 100 µM, the TGI (A498) was greater than 100 µM and the CC50 (A498) was greater than 100 µM. The TGI (ACHN) was greater than 100 µM, the CC50 (ACHN) was greater than 100 µM and the GI50 (TK-10) was greater than 100 µM. For the same compound, the TGI (TK-10) was greater than 100 µM, the CC50 (TK-10) was greater than 100 µM and the TGI (CAKI-1) was greater than 100 µM. It also gave a CC50 (CAKI-1) greater than 100 µM, a TGI (RXF 393) greater than 100 µM and a CC50 (RXF 393) greater than 100 µM. For the same compound, the GI50 (MCF7) was 3.13 µM, the TGI (MCF7) was greater than 100 µM and the CC50 (MCF7) was greater than 100 µM. It also gave a GI50 (MDA-MB-231) of 3.3 µM, a TGI (MDA-MB-231) greater than 100 µM and a CC50 (MDA-MB-231) greater than 100 µM. For the same compound, the GI50 [1] was greater than 100 µM, the TGI [1] was greater than 100 µM and the CC50 [1] was greater than 100 µM. It also gave a GI50 (T47D) of 2.62 µM, a CC50 (T47D) greater than 100 µM and a GI50 (MDA-MB-468) of 2.58 µM. For the same compound, the TGI (MDA-MB-468) was greater than 100 µM and the CC50 (MDA-MB-468) was greater than 100 µM.

Compound `Cc1ccc(C(=O)Nc2ccc3c(c2NC(=O)c2ccc(C)cc2)C(=O)c2ccccc2C3=O)cc1` has an Activity (RPMI-8226) of 101.77%.
